Data set [1] is described as follows: melting temperature; fluorescence melt of hairpins on a sequencing array, two-state fit, raised by 9.35 °C to match UV melts. Particulars: sodium 0.088 M. In short, it runs like this: (§1)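 Folding enthalpy and melting temperature were estimated with bootstrapped two-state fits and combined across four replicates by inverse-variance weighting, with fitted temperatures raised by 9.35 °C to match UV melts. The data were Cy3 fluorescence of library hairpins, with annealed Cy3 and quencher oligos, on a sequenced MiSeq flow cell in 50 mM Na-HEPES pH 8.0, 25 mM NaCl, imaged in 2.5 °C steps up to 60 °C and normalised to pre-quench Cy3 and control constructs.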

Data set [2] in a line: folding enthalpy; higher = less favourable; fluorescence melt of hairpins on a sequencing array, two-state fit. Particulars: sodium 0.088 M. In short, it runs like this:
as §1

Experimental findings from the array DNA melting data of Ke et al. (doi:10.1101/2024.01.08.574731) are described below.

In the case of GATCAAAGCTTGATC ((((((...)))))), the Tm in data set [1] is 40.1 °C. Besides, the folding enthalpy in data set [2] is -28.1 kcal/mol.
As to GGTTAGGGAAACCTGATC (.(.(((....))).).), the Tm in data set [1] amounted to 31 °C. Also, the folding enthalpy in data set [2] was -11.7 kcal/mol.
On the same counts, the results for GATCTTGGAAACAAGATC (((((((....))))))) are 55.9 °C and -42.3 kcal/mol.
On the same counts, the results for GGGCGTCCGAAAGGACCC (((..(((....)))))) are 57.8 °C and -13.9 kcal/mol.
For the sequence GTTGTCGAAAGACGCAAC ((((((....)))..))), the Tm in data set [1] turned out to be 31.9 °C. Also, in data set [2], the folding enthalpy is -9.32 kcal/mol.
As to GACCGCGAAAGCGAGGTC ((((((....)))..))), the Tm in data set [1] stood at 56.6 °C. Moreover, in data set [2], the folding enthalpy is -19.2 kcal/mol.
For GCGTGCACGAAAGTGCGC (((..(((....)))))), the Tm in data set [1] came out at 51.9 °C. Also, the folding enthalpy in data set [2] is -9.64 kcal/mol.
Regarding GATGGGGGAAACCCTATC (((.(((....))).))), the Tm in data set [1] turned out to be 45 °C. Also, in data set [2], the folding enthalpy is -23.4 kcal/mol.
Turning to TAGGTGAAAACCTA (((((....))))), in data set [1], the Tm came to 41.1 °C. In addition, in data set [2], the folding enthalpy was -15.4 kcal/mol.
With GGCTCCGAAAGGATGCC ((((((....))).))), in data set [1], the Tm was found to be 62.6 °C. Further, in data set [2], the folding enthalpy is -31 kcal/mol.
On the same counts, the results for GCGGAGCGAAAGCACAGC ((.(.((....)).).)) are 58 °C and -17.4 kcal/mol.
On the same counts, the results for GGAAAGAAATTTCC (((((....))))) are 29.5 °C and -18.9 kcal/mol.
On the same counts, the results for GAGCCCGAAAGGGTCTC ((((((....))).))) are 59 °C and -23.8 kcal/mol.
With GATCATTCTATGATC ((((((...)))))), the Tm in data set [1] came out at 50.7 °C. The folding enthalpy in data set [2] was -33.7 kcal/mol.
For the sequence GCAAGGCGAAAGCCACGC ((..(((....)))..)), the Tm in data set [1] was found to be 47.1 °C. The folding enthalpy in data set [2] is -14.6 kcal/mol.
With GGGCATGGAAACATGCTC (.(((((....))))).), the Tm in data set [1] is 55.4 °C. Moreover, the folding enthalpy in data set [2] was -30.1 kcal/mol.
Regarding GTGTACACGAAAGTGCAC (((..(((....)))))), the Tm in data set [1] stood at 47.1 °C. Besides, the folding enthalpy in data set [2] was -19 kcal/mol.
On the same counts, the results for GCGGCTCACCGC ((((....)))) are 63 °C and -26.9 kcal/mol.
Consider GCGAAAGGTCGC ((((....)))), for which the Tm in data set [1] amounted to 41.4 °C. Moreover, the folding enthalpy in data set [2] was -14.1 kcal/mol.
On the same counts, the results for GTGTCAGGAAACTGATGC (..((((....))))..) are 38.3 °C and -21.1 kcal/mol.
On the same counts, the results for GTTAGCGAAAGCTAAC ((((((....)))))) are 66.4 °C and -28.2 kcal/mol.
On the same counts, the results for GATCTAGCAGTAGATC ((((((....)))))) are 43.2 °C and -31.2 kcal/mol.
On to GATCGATCCTCGATC ((((((...)))))), for which the Tm in data set [1] turned out to be 52.1 °C. In addition, the folding enthalpy in data set [2] is -40.4 kcal/mol.
Regarding GATCTCGTTGGAGATC ((((((....)))))), the Tm in data set [1] was 54.2 °C. For the same sequence, in data set [2], the folding enthalpy is -42.3 kcal/mol.
On the same counts, the results for GGCGTCGAAAGACCAGCC ((((((....)))..))) are 50.9 °C and -18.6 kcal/mol.
With GTTTGTGGAAACACAAAC (((((((....))))))), the Tm in data set [1] came out at 58.4 °C. In data set [2], the folding enthalpy was -46.4 kcal/mol.
In the case of GCGACCGAAAGGTGCCGC ((((((....)))..))), the Tm in data set [1] was 50.4 °C. The folding enthalpy in data set [2] was -15.6 kcal/mol.
On the same counts, the results for GCCCACGAAAGTGAAGGC ((((((....)))..))) are 52.1 °C and -28.2 kcal/mol.
For GTGAGCGGAAACGCTTAC ((.((((....)))).)), the Tm in data set [1] is 51.6 °C. For the same sequence, in data set [2], the folding enthalpy was -27.1 kcal/mol.
GCAGGGCGAAAGCCTGC (((.(((....)))))): the Tm in data set [1] is 68 °C. In data set [2], the folding enthalpy is -20.3 kcal/mol.
On the same counts, the results for GGGCGCGAAAGCGATCCC ((((((....)))..))) are 58.5 °C and -14.3 kcal/mol.
On the same counts, the results for GATCTTTCCCAAGATC ((((((....)))))) are 42.6 °C and -33.4 kcal/mol.
For GTGCCCGAAAGGGCCCAC ((((((....)))..))), the Tm in data set [1] amounted to 41 °C. For the same sequence, in data set [2], the folding enthalpy was -5.79 kcal/mol.
As to GCTGAGCGAAAGCTTTGC ((..(((....)))..)), in data set [1], the Tm was 47.9 °C. Also, in data set [2], the folding enthalpy is -19.1 kcal/mol.
On the same counts, the results for GCTGGCCGAAAGGCAAGC (((.(((....))).))) are 68.9 °C and -25.5 kcal/mol.
On the same counts, the results for GACTCCGAAAGGAAGGTC ((((((....)))..))) are 38.3 °C and -22.1 kcal/mol.
Regarding GGTCCCGGAAACGGGGTC (..((((....))))..), the Tm in data set [1] was determined as 42.8 °C. The folding enthalpy in data set [2] is -14.4 kcal/mol.
On the same counts, the results for GCATTGCGAAAGCGAGGC ((.(.((....)).).)) are 59.1 °C and -21 kcal/mol.
As for GATCCATGCGTGGATC ((((((....)))))), the Tm in data set [1] came to 56.8 °C. For the same sequence, in data set [2], the folding enthalpy is -35.8 kcal/mol.
With GCCGTGGGAAACCGTGGC (((..((....))..))), in data set [1], the Tm was determined as 47.4 °C. The folding enthalpy in data set [2] was -28.2 kcal/mol.
On the same counts, the results for GATCGGATACCGATC ((((((...)))))) are 56.6 °C and -36.4 kcal/mol.
For the sequence GTGTTCGAAAGAACACAC ((((((....)))..))), the Tm in data set [1] stood at 65 °C. The folding enthalpy in data set [2] is -11.8 kcal/mol.
GTTTGCGAAAGCAGAAC ((((((....))).))): the Tm in data set [1] was 44.5 °C. For the same sequence, the folding enthalpy in data set [2] was -13.7 kcal/mol.
Take GGAAAACGAAAGTTCTCC (((.(((....))).))): in data set [1], the Tm was determined as 35.7 °C. The folding enthalpy in data set [2] is -24.8 kcal/mol.
GGAGGTGGAAACACCTTC (.(((((....))))).): the Tm in data set [1] was found to be 51.4 °C. Further, the folding enthalpy in data set [2] is -29 kcal/mol.
In the case of GGAGCGCCGAAAGGCTCC (((..(((....)))))), the Tm in data set [1] amounted to 44.2 °C. In data set [2], the folding enthalpy is -14.7 kcal/mol.
As for GAACACGAAAGTGTATTC ((((((....)))..))), the Tm in data set [1] turned out to be 33.6 °C. For the same sequence, in data set [2], the folding enthalpy is -9.83 kcal/mol.
On the same counts, the results for GATCTAATACTAGATC ((((((....)))))) are 37.4 °C and -30.1 kcal/mol.
On the same counts, the results for GCTATGCGAAAGCCCAGC (((..((....))..))) are 29 °C and -11.6 kcal/mol.
On the same counts, the results for GATCTGCTAACAGATC ((((((....)))))) are 50.4 °C and -37.1 kcal/mol.
As to GATCCACATTGGATC ((((((...)))))), the Tm in data set [1] amounted to 52.2 °C. For the same sequence, the folding enthalpy in data set [2] is -25.2 kcal/mol.
On the same counts, the results for GTTGGGGGAAACTCCGAC ((.((.(....).)).)) are 41.6 °C and -25.9 kcal/mol.
On the same counts, the results for GCTAGACCGAAAGGTAGC (((..(((....)))))) are 44.1 °C and -19.2 kcal/mol.
On the same counts, the results for GCCCGGCGAAAGCCTAGC ((..(((....)))..)) are 27.2 °C and -13.8 kcal/mol.
GCCATGCGAAAGCACAGC ((..(((....)))..)): the Tm in data set [1] was found to be 36.6 °C. Besides, in data set [2], the folding enthalpy is -11.2 kcal/mol.
On the same counts, the results for GCGTACGGACGC ((((....)))) are 52.9 °C and -29.5 kcal/mol.
